Results reported in the RNAGym collection of RNA variant scans (doi:10.1126/science.aae0568).
Fewer inactive variants are shown than the library holds.

B1: tRNA (parent)
chain: GUUCCGUUGGCGUAAUGGUAACGCGUCUCCCUCCUAAGGAGAAGACUGCGGGUUCGAGUCCCGUACGGAACG

Variants of: B1
Assay: yeast fitness relative to wild type (ratio to wild type); higher = fitter; tRNA-Arg(CCU), competitive growth, 37 C, YPD
Summary of the method: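 Variants of the tRNA-Arg(CCU) gene, chemically synthesised with a 3% per-site mutation rate at 69 sites, were placed at the native genomic locus in Saccharomyces cerevisiae. The pooled strains were competed in YPD at 37°C for 24 hours in six parallel replicates. Gene amplicons from the start population and from each end population were read by 100-nucleotide paired-end sequencing. Darwinian fitness relative to wild type came from changes in genotype frequencies; genotypes needed ≥ 100 starting reads, and estimates < 0.5 were set to 0.5.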

| Variant | yeast fitness |
| --- | --- |
| C5U A14G G50C C55U A57G G68A | ≤ 0.5 |
| C5U C11U A15G G48C | 0.553 |
| C5U A21C A42G C61G | ≤ 0.5 |
| C5U A37C C46G C60U | ≤ 0.5 |
| C5U A36G A45U | 1.01 |
| C5G U32C | 0.946 |
| C5U A20U A70U | 0.842 |
| C5G U28G G58C C62U G63C U64G | 0.628 |
| C5U A21U C29G G58C | ≤ 0.5 |
| C5G U26C U32A | 0.604 |
| C5U C11A A14G | ≤ 0.5 |
| C5U A37U A57U A69C | ≤ 0.5 |
| C5U A15U C29U C31U C34U G48C G68A | ≤ 0.5 |
| C5U A14C A15U G17A U26C A42U A45C G63C G68U | ≤ 0.5 |
| C5U A20U G67A | 0.882 |
| C5U A15C G58A | 0.569 |
| C5U C11G U32A U35G C55A C61G | ≤ 0.5 |
| C5U A21G A45G | 0.638 |
| C5U A40U G56A G67C | ≤ 0.5 |
| C5U A36C A43G U54A C55G A69U | ≤ 0.5 |
| C5U A14U C24G | ≤ 0.5 |

| Variant | yeast fitness |
| --- | --- |
| C5U A20U C60A | ≤ 0.5 |
| C5U A21U C30G C62U | 0.57 |
| C5U A14C C29U C33A C49U C55G | ≤ 0.5 |
| C5U A45C C62A | 0.701 |
| C5U A45C C62U | 0.768 |
| C5G U35G C49A G56A | ≤ 0.5 |
| C5U A21U C33U C62U A70C | ≤ 0.5 |
| C5U C11U A36U C66U | ≤ 0.5 |
| C5U A15C C34G A40U A43C C49G G50A C60U | 0.583 |
| C5U C11U A15G G48C G63U A70U | ≤ 0.5 |
| C5U C11U A14C | 0.731 |
| C5G U54G | 0.654 |
| C5G U54A | 0.666 |
| C5U A14C G68C | ≤ 0.5 |
| C5U A40G G50C A57C G58C | ≤ 0.5 |
| C5U A15C G18A U35C A42G C49A | 0.586 |
| C5G U53G A65U | 0.612 |
| C5U A42G | 0.728 |
| C5U A42C | 1.01 |
| C5U A36G G51C | ≤ 0.5 |
| C5U A43U G56C G68U | 0.635 |

| Variant | yeast fitness |
| --- | --- |
| C5U A14U A21G G68C | 0.588 |
| C5U A43U | 0.918 |
| C5U A43G | 0.966 |
| C5U A20C C24U C34G | ≤ 0.5 |
| C5U A14U | 0.718 |
| C5U A14G | 0.77 |
| C5U C11A A21C C27G G68C | ≤ 0.5 |
| C5U C11U A21C C24U U26C U28A C31G C49G | ≤ 0.5 |
| C5U A14G A45G A69C | ≤ 0.5 |
| C5U A57G C66U | 0.655 |
| C5U A14G G68C | 0.57 |
| C5U A21G G67A | 0.629 |
| C5U A43U C49U C61U | ≤ 0.5 |
| C5U A43U C49U C61G | 0.532 |
| C5U A36U | 0.632 |
| C5U A36C | 0.69 |
| C5U A36G | 1 |
| C5G U32A A57G | 0.549 |
| C5U A40C C46A | 0.794 |
| C5G U47A G68C | 0.565 |
| C5U C11A C24G C27G A36U G38C | ≤ 0.5 |

| Variant | yeast fitness |
| --- | --- |
| C5G U35A G44C C66U G67U A70G | 0.542 |
| C5U A14C C31G A43U C60G | ≤ 0.5 |
| C5G U35A G63C | ≤ 0.5 |
| C5U A21G A37G G39C G44C C46A U54C A65C | ≤ 0.5 |
| C5U A40C C46A U54A | 0.55 |
| C5U A14U C30U G39C C60A A70C | ≤ 0.5 |
| C5U A21U A57U A65U | ≤ 0.5 |
| C5U A43U C49U C61A C66U | ≤ 0.5 |
| C5U C11A A14G A42G C55U A65U | ≤ 0.5 |
| C5G U59A A65G | 0.667 |
| C5U A21U U64A | ≤ 0.5 |
| C5U C11A U13C C24G C30G C60U A69U | ≤ 0.5 |
| C5U A14C C34G A37U A40U | ≤ 0.5 |
| C5U A15C G18A G23A U35C A42G C49A | ≤ 0.5 |
| C5U A15U C30G C33G A40G A42G A43U U54G | ≤ 0.5 |
| C5U A20G A37G | 0.524 |
| C5U C11A U26A C29U C30A C31U | ≤ 0.5 |
| C5U A40U A42G | ≤ 0.5 |
| C5U A14G A15U U28A C33G G41C G56A | ≤ 0.5 |
| C5U A20G U32G C33G C55U | ≤ 0.5 |
| C5U A40U A45G C46U | 0.986 |
